The term MIC denotes the smallest concentration in the dilution series that meets the test's criterion for growth inhibition. What is called MIC90 is an inhibitory concentration at the 90% level, which refers to growth in some studies and to a panel of isolates in others. The low end stands for higher susceptibility, the high end for lower susceptibility. As a reminder, the IC50 is the concentration at which inhibition is half-maximal. A higher IC50 goes with weaker potency. Broadly, the GI50 is the concentration giving 50% growth inhibition. Low values mean more potent growth inhibition, high ones less potent growth inhibition.

The values that follow come from ChEMBL document CHEMBL3872252, “New bithiazolyl hydrazones: Novel synthesis, characterization and antitubercular evaluation” (Bioorg Med Chem Lett, 2017).

The structures appear in SMILES notation. Converted amounts (≈) assume the structure as drawn.

Series [1] relates to Escherichia coli. Kind of series: Antibacterial activity against Escherichia coli. The class given is functional.
In series [2] the test system is Pseudomonas aeruginosa. Put plainly: Antibacterial activity against Pseudomonas aeruginosa. The class given is functional.
The subject of series [3] is Staphylococcus aureus. Kind of series: Antibacterial activity against Staphylococcus aureus. It counts as functional.
Series [4] concerns Bacillus subtilis. Put plainly: Antibacterial activity against Bacillus subtilis. It counts as functional.
Series [5] in a line: Antitubercular activity against Mycobacterium tuberculosis H37Ra ATCC 25177 dormant stage infected in human THP1 cells measured on day 12 by nitrate reductase assay. It counts as functional, THP-1. The following applies: ATCC 25177, 288 h.
Series [6] in a line: Antitubercular activity against Mycobacterium tuberculosis H37Ra ATCC 25177 active stage infected in human THP1 cells measured on day 8 by nitrate reductase assay. The settings on record: ATCC 25177, 192 h. The class given is functional, THP-1.
Series [7] is described as follows: Antitubercular activity against Mycobacterium tuberculosis H37Ra ATCC 25177 active stage measured on day 8 by XTT reduction menadione based two-fold dilution assay. It counts as functional. The following applies: ATCC 25177, 192 h. The method, boiled down:
(§1)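 M. tuberculosis H37Ra ATCC 25177 was exposed to 0.7–100 μg/mL in two-fold steps (0.7, 1.5, 3.1 … 100). Active stage was read after 8 days and dormant stage after 12 days of incubation. Inhibition was read by XTT reduction menadione assay (XRMA), absorbance 470 nm. MIC90 is the concentration giving ≥90% inhibition (µg/mL).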
In general terms: Tetrazolium assays rely on reduction of a dye to a coloured formazan, in cell work by metabolically active cells.

The nature of series [8]: Antitubercular activity against Mycobacterium tuberculosis H37Ra ATCC 25177 dormant stage measured on day 12 by XTT reduction menadione based two-fold dilution assay. It counts as functional. The following applies: ATCC 25177, 288 h. The essentials: as §1
A short description of series [9]: Antitubercular activity against Mycobacterium bovis BCG ATCC 35743 active stage measured on day 8 by nitrate reductase based two-fold dilution assay. It counts as functional, Mycobacterium bovis BCG str. ATCC 35743. The settings on record: Mycobacterium tuberculosis variant bovis BCG, ATCC 35743, 192 h.
Series [10] can be described thus: Antitubercular activity against Mycobacterium bovis BCG ATCC 35743 dormant stage measured on day 12 by nitrate reductase based two-fold dilution assay. The class given is functional, Mycobacterium bovis BCG str. ATCC 35743. The settings on record: Mycobacterium tuberculosis variant bovis BCG, ATCC 35743, 288 h.
The nature of series [11]: Cytotoxicity against human THP1 cells by MTT assay. The class given is toxicity, cell-based, THP-1.
Series [12] can be described thus: Cytotoxicity against human MCF7 cells by MTT assay. It counts as toxicity, cell-based.
Series [13] can be described thus: Cytotoxicity against human HCT116 cells by MTT assay. It counts as toxicity, cell-based, HCT-116.
A short description of series [14]: Selectivity index, ratio of GI50 for human MCF7 cells to MIC90 for Mycobacterium tuberculosis H37Ra ATCC 25177 active stage. It counts as toxicity, cell-based. The following applies: read-out: Selectivity Index. The essentials:
(§2)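 Cytotoxicity was measured on human MCF-7, HCT116 and THP-1 cells by MTT assay, with paclitaxel as reference. GI50 is the concentration inhibiting 50% of cell growth. The selectivity index is GI50 for the given cell line divided by MIC90 for the given mycobacterial strain and stage.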

The nature of series [15]: Selectivity index, ratio of GI50 for human MCF7 cells to MIC90 for Mycobacterium tuberculosis H37Ra ATCC 25177 dormant stage. The class given is toxicity, cell-based. The following applies: read-out: Selectivity Index. The method, boiled down:
(§3)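 Cytotoxicity was measured on human MCF-7, HCT116 and THP-1 cells by MTT assay, with paclitaxel as reference. The selectivity index is GI50 for the given cell line divided by MIC90 for the given mycobacterial strain and stage.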

Series [16] in a line: Selectivity index, ratio of GI50 for human MCF7 cells to MIC90 for Mycobacterium bovis BCG ATCC 35743 active stage. It counts as toxicity, cell-based. The settings on record: read-out: Selectivity Index. The method, boiled down: as §2
A short description of series [17]: Selectivity index, ratio of GI50 for human MCF7 cells to MIC90 for Mycobacterium bovis BCG ATCC 35743 dormant stage. It counts as toxicity, cell-based. The following applies: read-out: Selectivity Index. The essentials:
as §3

Series [18] can be described thus: Selectivity index, ratio of GI50 for human HCT116 cells to MIC90 for Mycobacterium tuberculosis H37Ra ATCC 25177 active stage. The class given is toxicity, cell-based, HCT-116. The settings on record: read-out: Selectivity Index. The essentials: as §2
Series [19] is described as follows: Selectivity index, ratio of GI50 for human HCT116 cells to MIC90 for Mycobacterium tuberculosis H37Ra ATCC 25177 dormant stage. The class given is toxicity, cell-based, HCT-116. The following applies: read-out: Selectivity Index. The method, boiled down:
as §3

A short description of series [20]: Selectivity index, ratio of GI50 for human HCT116 cells to MIC90 for Mycobacterium bovis BCG ATCC 35743 active stage. It counts as toxicity, cell-based, HCT-116. The following applies: read-out: Selectivity Index. The essentials: as §2
A short description of series [21]: Selectivity index, ratio of GI50 for human HCT116 cells to MIC90 for Mycobacterium bovis BCG ATCC 35743 dormant stage. It counts as toxicity, cell-based, HCT-116. The settings on record: read-out: Selectivity Index. The essentials:
as §3

The nature of series [22]: Selectivity index, ratio of GI50 for human THP1 cells to MIC90 for Mycobacterium tuberculosis H37Ra ATCC 25177 active stage. The following applies: read-out: Selectivity Index. The class given is toxicity, cell-based, THP-1. The method, boiled down:
as §2

A short description of series [23]: Selectivity index, ratio of GI50 for human THP1 cells to MIC90 for Mycobacterium tuberculosis H37Ra ATCC 25177 dormant stage. It counts as toxicity, cell-based, THP-1. The following applies: read-out: Selectivity Index. The method, boiled down: as §3
Series [24] is described as follows: Selectivity index, ratio of GI50 for human THP1 cells to MIC90 for Mycobacterium bovis BCG ATCC 35743 active stage. It counts as toxicity, cell-based, THP-1. The following applies: read-out: Selectivity Index. The method, boiled down: as §2
The nature of series [25]: Selectivity index, ratio of GI50 for human THP1 cells to MIC90 for Mycobacterium bovis BCG ATCC 35743 dormant stage. The class given is toxicity, cell-based, THP-1. The following applies: read-out: Selectivity Index. The method, boiled down: as §3
Series [26] has as its system Escherichia coli. Kind of series: Growth inhibition of Escherichia coli at 30 ug/ml. The class given is functional. The following applies: read-out: GI.
The subject of series [27] is Escherichia coli. Put plainly: Growth inhibition of Escherichia coli at 10 ug/ml. The following applies: read-out: GI. It counts as functional.
For series [28], the system named is Escherichia coli. Kind of series: Growth inhibition of Escherichia coli at 3 ug/ml. The class given is functional. The settings on record: read-out: GI. The method, boiled down:
(§4)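 Screened against Gram-negative E. coli and P. aeruginosa and Gram-positive S. aureus and B. subtilis. Compound was tested at 3 µg/ml, and the read-out is percent growth inhibition.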

Series [29] has as its system Pseudomonas aeruginosa. Kind of series: Growth inhibition of Pseudomonas aeruginosa at 30 ug/ml. It counts as functional. The following applies: read-out: GI.
For series [30], the system named is Pseudomonas aeruginosa. Put plainly: Growth inhibition of Pseudomonas aeruginosa at 10 ug/ml. The class given is functional. The following applies: read-out: GI.
Series [31] relates to Pseudomonas aeruginosa. Kind of series: Growth inhibition of Pseudomonas aeruginosa at 3 ug/ml. The settings on record: read-out: GI. It counts as functional. The essentials:
as §4

Series [32] relates to Staphylococcus aureus. Put plainly: Growth inhibition of Staphylococcus aureus at 30 ug/ml. It counts as functional. The settings on record: read-out: GI.
For series [33], the system named is Staphylococcus aureus. Put plainly: Growth inhibition of Staphylococcus aureus at 10 ug/ml. The class given is functional. The settings on record: read-out: GI.
The test system of series [34] is Staphylococcus aureus. Put plainly: Growth inhibition of Staphylococcus aureus at 3 ug/ml. It counts as functional. The following applies: read-out: GI. The method, boiled down:
as §4

The test system of series [35] is Bacillus subtilis. Put plainly: Growth inhibition of Bacillus subtilis at 30 ug/ml. It counts as functional. The following applies: read-out: GI.
For series [36], the system named is Bacillus subtilis. Kind of series: Growth inhibition of Bacillus subtilis at 10 ug/ml. It counts as functional. The settings on record: read-out: GI.
The subject of series [37] is Bacillus subtilis. Put plainly: Growth inhibition of Bacillus subtilis at 3 ug/ml. It counts as functional. The settings on record: read-out: GI. The essentials: as §4

Turning to `NC[C@H]1O[C@H](O[C@H]2[C@H](O)[C@@H](O[C@H]3O[C@H](CO)[C@@H](O)[C@H](N)[C@H]3O)[C@H](N)C[C@@H]2N)[C@H](O)[C@@H](O)[C@@H]1O` [KANAMYCIN], the MIC in the series on Escherichia coli [1] was 1.62 µg/mL (≈ 3.34 µM); in the series on Pseudomonas aeruginosa [2], 0.49 µg/mL (≈ 1.01 µM); against Staphylococcus aureus [3] it was more than 30 µg/mL; in the series with Bacillus subtilis [4], 1.35 µg/mL (≈ 2.79 µM).

As for `CC1(C)S[C@@H]2[C@H](NC(=O)[C@H](N)c3ccccc3)C(=O)N2[C@H]1C(=O)O` [AMPICILLIN], the minimum inhibitory concentration (MIC) in the series on Escherichia coli [1] was found to be 1.46 µg/mL (≈ 4.18 µM); against Pseudomonas aeruginosa [2], 4.36 µg/mL (≈ 12.5 µM); in the series on Staphylococcus aureus [3], 1 µg/mL (≈ 2.86 µM); in the series with Bacillus subtilis [4] it was 10.3 µg/mL (≈ 29.5 µM).

Regarding `COc1ccc(-c2csc(N/N=C(\C)c3sc(C)nc3C)n2)cc1`, the MIC90 was 46.2 µg/mL (≈ 129 µM) in [5]; 48.2 µg/mL (≈ 135 µM) in series [6]; 74.1 µg/mL (≈ 207 µM) in series [7]; 20.5 µg/mL (≈ 57.2 µM) in series [8]; 67.3 µg/mL (≈ 188 µM) in series [9]; 24 µg/mL (≈ 67.1 µM) in [10]. In addition, the IC50 was 0.88 µg/mL (≈ 2.45 µM) in [7], 1.24 µg/mL (≈ 3.46 µM) in series [8], 7.37 µg/mL (≈ 20.6 µM) in [9] and 8.41 µg/mL (≈ 23.5 µM) in series [10]. Further, the GI50 in series [11] (THP1 cells), in series [12] (MCF7 cells) and in [13] (HCT116 cells) was more than 100 µg/mL each time. For the same compound, the GI90 in series [11] (thp-1), in series [12] (mcf7) and in series [13] (hct-116) was more than 100 µg/mL throughout. Besides, the selectivity ratio in series [14] amounted to 1; in series [15] it was 5; in [16], 1; in [17], 12; in series [18], 1; in series [19] it was 5. Besides, the selectivity ratio in [20] was 1; in series [21], 12; in [22], 1; in [23], 5; in series [24] it was 1; in series [25], 12. Also, the inhibition of growth at 30 µg/mL was found to be 69.2% in the series on Escherichia coli [26], 67.8% in the series on Pseudomonas aeruginosa [29], 67.2% in the series on Staphylococcus aureus [32] and 64.7% with Bacillus subtilis [35]. Moreover, the inhibition of growth at 10 µg/mL was 74.3% in the series on Escherichia coli [27], 73.5% with Pseudomonas aeruginosa [30], 72.7% with Staphylococcus aureus [33] and 70.6% in the series with Bacillus subtilis [36]. Also, the inhibition of growth at 3 µg/mL is 74.4% with Escherichia coli [28], 73.6% in the series on Pseudomonas aeruginosa [31], 72.8% in the series with Staphylococcus aureus [34] and 70.7% in the series on Bacillus subtilis [37].
